Source: ChEMBL document CHEMBL4330062 (Eur J Med Chem, 2019)
Where a SMILES comes first, the peptide text is derived from it. Bridges are numbered along the chain shown (N, C = ends). The star is where a group is joined. NH(β-GlcNAc) = CC(=O)N[C@@H]1[C@@H](O)[C@H](O)[C@@H](CO)O[C@H]1N*; Valol = CC(C)[C@@H](CO)N*

Key:
[1] = biological target: T1, Somatostatin receptor type 4 (Homo sapiens, UniProt P31391); assay: Displacement of [125I]somatostatin-14 (Tyr11) from human SSTR4 expressed in African green monkey COS1 cell membranes after 2 hrs by scintillation counting method
T1 sequence (P31391 whole entry): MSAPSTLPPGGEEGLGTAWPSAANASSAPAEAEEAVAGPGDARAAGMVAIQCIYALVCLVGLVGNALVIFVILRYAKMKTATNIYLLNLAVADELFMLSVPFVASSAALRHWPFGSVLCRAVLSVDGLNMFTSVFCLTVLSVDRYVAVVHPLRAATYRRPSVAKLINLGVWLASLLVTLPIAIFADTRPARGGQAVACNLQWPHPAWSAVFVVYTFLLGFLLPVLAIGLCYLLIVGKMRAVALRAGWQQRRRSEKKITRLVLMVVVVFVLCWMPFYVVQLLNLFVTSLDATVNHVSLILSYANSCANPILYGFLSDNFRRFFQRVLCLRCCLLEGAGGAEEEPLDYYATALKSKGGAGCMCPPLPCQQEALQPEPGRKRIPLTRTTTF
Method in brief: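 Membranes from transiently transfected COS-1 cells (10 μg protein) incubated 2 h at room temperature in 10 mM Hepes pH 7.5 with 5 mM MgCl2, bacitracin, 0.5% BSA and ¹²⁵I-[Tyr¹¹]-somatostatin-14 (30,000 cpm), with unlabeled somatostatin-14 and test ligands at various concentrations. Bound radioactivity read by scintillation counting.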

[2] = biological target: T2, Somatostatin receptor type 5 (Homo sapiens, UniProt P35346); assay: Displacement of [125I]somatostatin-14 (Tyr11) from human SSTR5 expressed in African green monkey COS1 cell membranes after 2 hrs by scintillation counting method
T2 sequence (P35346 whole entry): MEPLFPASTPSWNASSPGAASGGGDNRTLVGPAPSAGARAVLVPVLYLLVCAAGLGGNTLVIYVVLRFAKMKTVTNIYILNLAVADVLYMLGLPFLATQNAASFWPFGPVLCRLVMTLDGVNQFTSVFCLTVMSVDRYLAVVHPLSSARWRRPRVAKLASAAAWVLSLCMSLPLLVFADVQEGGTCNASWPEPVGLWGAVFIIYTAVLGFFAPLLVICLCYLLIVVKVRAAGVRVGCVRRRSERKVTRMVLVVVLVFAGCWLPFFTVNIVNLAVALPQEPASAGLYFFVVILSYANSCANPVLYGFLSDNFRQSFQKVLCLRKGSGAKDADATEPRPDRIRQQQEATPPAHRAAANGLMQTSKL
Method in brief: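 SSTR-5 gene cloned into pCMV6c and transfected into COS1 cells. Membrane preparation (20 μg protein) incubated 2 h at room temperature in Na⁺-free buffer: 10 mM HEPES, 1% BSA, 5 mM MgCl2, 1 mg/ml bacitracin, pH 7.45. Contained ~10 pM [¹²⁵I-Tyr¹¹]-somatostatin-14, either alone or with somatostatin-14 and test ligands at various concentrations.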

Homo sapiens [3] = organism: Homo sapiens; assay: Selectivity ratio of Ki for human SSTR5 to Ki for human SSTR4
Homo sapiens [4] = organism: Homo sapiens; assay: Selectivity ratio of Ki for human SSTR4 to Ki for human SSTR5
[5] = biological target: T1, Somatostatin receptor type 4; assay: Inhibition of human SSTR4 by radioligand binding assay
[6] = biological target: T2, Somatostatin receptor type 5; assay: Inhibition of human SSTR5 by radioligand binding assay

| Compound | IC50 [1] | Ki [1] | IC50 [2] | Ki [2] | Ratio Ki (Homo sapiens [3]) | Ratio Ki (Homo sapiens [4]) | IC50 [5] | IC50 [6] |
| --- | --- | --- | --- | --- | --- | --- | --- | --- |
| Cc1ccc(S[C@H]2O[C@H](CO)[C@@H](O)[C@H](OC/C=C/CN)[C@@H]2NC(=O)Cc2c[nH]c3ccccc23)cc1 | 2.2 µM | 2.1 µM | 5.9 µM | 3.9 µM | 1.8 | – | – | – |
| Cc1ccc(S[C@H]2O[C@H](CO)[C@@H](O)[C@H](OCCCCN)[C@@H]2NC(=O)Cc2c[nH]c3ccccc23)cc1 | 6.9 µM | 6.8 µM | 18 µM | 12 µM | 1.8 | – | – | – |
| CC(=O)O[C@H]1[C@H](OC(C)=O)[C@@H](CCCCCN)N(Cc2cccc3ccccc23)C[C@@H]1OC(C)=O | – | 5.4 µM | – | 5.1 µM | – | 1.05 | – | – |
| NCCCCN1CCCCCOCc2cn(nn2)C[C@H]2O[C@H](CC1)[C@H](OCc1cccc3ccccc13)[C@@H](O)[C@H]2O | > 100 µM | > 100 µM | > 100 µM | > 100 µM | – | – | – | – |
| NCCCCC[C@@H]1[C@@H](O)[C@H](O)[C@@H](O)CN1Cc1cccc2ccccc12 | – | > 100 µM | – | 23 µM | – | – | – | – |
| NCCCCN1CCCCCCOCc2cn(nn2)C[C@H]2O[C@H](CC1)[C@H](OCc1cccc3ccccc13)[C@@H](O)[C@H]2O | > 100 µM | > 100 µM | > 100 µM | > 100 µM | – | – | – | – |
| NCCCCCOC[C@@H]1[C@@H](OCc2ccccc2)[C@H](OCc2ccccc2)[C@@H](OCc2ccccc2)CN1CCc1c[nH]c2ccccc12 | – | – | – | – | 1.13 | – | – | – |
| CC(C)CCO[C@@H]1[C@@H](O)[C@@H](O)[C@H]2Cn3cc(nn3)COCCCCCCN(CCc3c[nH]c4ccccc34)CC[C@H]1O2 | 22 µM | 21 µM | 6.2 µM | 4.1 µM | – | – | – | – |
| NCCCCO[C@@H]1[C@@H](O)[C@H](CO)OC(O)[C@@H]1NC(=O)Cc1c[nH]c2ccccc12 (stereo not given in full) | – | > 100 µM | – | > 100 µM | – | – | – | – |
| NCCCCC[C@@H]1[C@@H](OCc2ccccc2)[C@H](OCc2ccccc2)[C@@H](OCc2ccccc2)CN1Cc1cccc2ccccc12 | – | 1.9 µM | – | 1.3 µM | – | 1.46 | – | – |
| NCCCCCOC[C@@H]1[C@@H](O)[C@H](O)[C@@H](O)CN1CCc1c[nH]c2ccccc12 | – | – | – | > 100 µM | – | – | – | – |

Other lines, results leading:

| IC50 [1] | Ki [1] | IC50 [2] | Ki [2] | Ratio Ki (Homo sapiens [3]) | Ratio Ki (Homo sapiens [4]) | IC50 [5] | IC50 [6] | Compound |
| --- | --- | --- | --- | --- | --- | --- | --- | --- |
| 21 µM | 20 µM | 5.2 µM | 3.4 µM | – | – | – | – | CC(=O)N[C@@H]1[C@@H](O)[C@H](O)[C@@H](CO)O[C@H]1NC(=O)C[C@@H]1NC(=O)[C@H](CCCCN)NC(=O)[C@H](Cc2c[nH]c3ccccc23)NC(=O)[C@H](Cc2ccccc2)NC(=O)[C@@H](NC(=O)[C@H](Cc2ccccc2)NC(C)=O)CSSC[C@@H](C(=O)N[C@H](CO)C(C)C)NC1=O (Ac-FCFWKD(NH(β-GlcNAc))C-Valol; disulfide 2-7) |
| – | – | – | – | – | – | 103 nM | > 1000 nM | C[C@@H](O)[C@@H]1NC(=O)[C@H](CCCCN)NC(=O)[C@@H](Cc2c[nH]c3ccccc23)NC(=O)[C@H](Cc2ccccc2)NC(=O)[C@@H](NC(=O)[C@@H](Cc2ccccc2)NC(=O)CN2CCN(CC(=O)O)CCN(CC(=O)O)CCN(CC(=O)O)CC2)CSSC[C@@H](C(=O)N[C@H](CO)[C@@H](C)O)NC1=O |
| 1.2 µM | 1.9 µM | 3 µM | 3.2 µM | – | – | – | – | NCCCCO[C@H]1[C@H](O)[C@H](OCc2ccccc2)COCCCc2cccc(O)c2C(=O)OC[C@@H]1NC(=O)Cc1c[nH]c2ccccc12 |
| 7.4 µM | 7.2 µM | 16 µM | 10 µM | – | – | – | – | CC(=O)N[C@@H](Cc1ccccc1)C(=O)N[C@H]1CSSC[C@@H](C(=O)N[C@H](CO)C(C)C)NC(=O)[C@H](CC(=O)O)NC(=O)[C@H](CCCCN)NC(=O)[C@H](Cc2c[nH]c3ccccc23)NC(=O)[C@H](Cc2ccccc2)NC1=O (Ac-FCFWKDC-Valol; disulfide 2-7) |
| > 100 µM | > 100 µM | – | > 100 µM | – | – | – | – | CC(=O)N[C@@H](Cc1ccccc1)C(=O)N[C@@H](C)C(=O)N[C@@H](Cc1ccccc1)C(=O)N[C@@H](Cc1c[nH]c2ccccc12)C(=O)N[C@@H](CCCCN)C(=O)N[C@@H](CC(=O)O)C(=O)N[C@@H](C)C(=O)N[C@H](CO)C(C)C (Ac-FAFWKDA-Valol) |
| 0.59 µM | 0.58 µM | 1.6 µM | 1.1 µM | – | – | – | – | NC/C=C/CO[C@H]1[C@H](O)[C@H](OCc2ccccc2)COC/C=C/c2cccc(O)c2C(=O)OC[C@@H]1NC(=O)Cc1c[nH]c2ccccc12 |
